14-3-3 Bad PPI = disrupts binding of bovine 14-3-3 zeta to phospho-Bad peptide; TR-FRET 14-3-3zeta/Dy647-pBad peptide displacement, 1 h; actives 0.71% (n = 220,000); AID 781; P63103; inhibition, % at 21.7 µM;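 active means inhibition above about 70%, limit read from the data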;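 further: 0% = full 14-3-3 plus peptide FRET controls and 100% = background without 14-3-3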
Target sequence (P63103 whole entry, looked up): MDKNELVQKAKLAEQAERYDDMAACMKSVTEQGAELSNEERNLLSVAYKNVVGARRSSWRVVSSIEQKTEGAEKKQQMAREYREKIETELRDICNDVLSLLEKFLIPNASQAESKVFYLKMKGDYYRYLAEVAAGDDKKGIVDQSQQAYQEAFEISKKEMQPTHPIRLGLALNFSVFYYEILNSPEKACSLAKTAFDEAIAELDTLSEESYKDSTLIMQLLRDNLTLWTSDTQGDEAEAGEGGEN
SUMO HTRF inh = inhibitors of human SUMOylation (UBC9). P63279. HTRF SUMOylation assay, SAE1/SAE2 + UBC9, in vitro. inhibition, % at 35 µM. actives 0.36% (n = 290,000). AID 2006; in the data active means inhibition above about 50%, passing the limit was not always enough
Target sequence (P63279 whole entry, looked up): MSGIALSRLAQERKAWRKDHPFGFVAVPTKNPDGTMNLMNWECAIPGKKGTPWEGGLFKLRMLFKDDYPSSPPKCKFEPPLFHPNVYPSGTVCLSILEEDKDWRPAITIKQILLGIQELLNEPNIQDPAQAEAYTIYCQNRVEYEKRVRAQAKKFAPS
p47phox inh = inhibitors of human p47phox binding | P14598 | p47phox/p22phox peptide binding, fluorescence polarization, 2 h | inhibition, % at 24.7 µM | actives 0.53% (n = 220,000) | AID 1274;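 further: 0% = p47phox with labelled peptide and 100% = labelled peptide alone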
eIF4E 4G PPI = blocks eIF4E binding to eIF4G. P63073+Q04637. TR-FRET eIF4E-eIF4GI(517-606) binding, 2 h. inhibition, % at 21.7 µM. actives 0.37% (n = 220,000);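 further: 0% = full FRET control wells and 100% = background wells lacking eIF4GI fragment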
TbMetRS inhib = blocks T. brucei methionyl-tRNA synthetase activity; purified T. brucei MetRS, ATP depletion, Kinase-Glo luminescence; inhibition, % at 11.9 µM; actives 0.4% (n = 360,000); AID 624268;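 active means inhibition above a per-plate cutoff of the control wells' mean inhibition plus 3 SD, cut at about 5.5% in these data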;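 further: 0% = DMSO wells median and 100% = median of wells with control inhibitor compound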
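Test system – parasite MetRS enzyme · Reagent – substrates ATP, L-methionine and bulk Escherichia coli tRNA · Doses – 11.9 µM compound single dose, 0.9% DMSO · Times – 15 min enzyme-compound preincubation, 2 h reaction, 10 min detection, 25 °C · Signal – Kinase-Glo luminescence, ATP depletion format · Controls – DMSO-only wells as low control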
p97 ATPase inh = inhibitors of human p97 ATPase; P55072; recombinant p97 ATPase, Kinase-Glo ATP luminescence, 3 h; inhibition, % at 8 µM; actives 0.42% (n = 220,000); AID 1481; in the data active means inhibition above about 15%;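 further: 0% = DMSO vehicle and 100% = wells lacking enzyme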
p97 confirm = human p97 ATPase inhibition, confirmation. recombinant p97 ATPase, Kinase-Glo ATP luminescence. actives 44% (n = 760). shares compounds with p97 ATPase inh. inhibition, % at 8 µM. AID 1517;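 active means percent inhibition of p97 ATPase above a set limit, the primary screen's mean plus 3 SD, cut at about 15% in these data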;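 further: 0% = DMSO wells and 100% = wells lacking p97 protein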
Numbers without * were called inactive; . = no result shown. An excerpt weighted towards active compounds, which were near 1.6% of everything screened.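 How the source made its calls, unless noted: active means inhibition above about 30% (limit read from the data); inactive means the rest.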

SMILES	14-3-3 Bad PPI	SUMO HTRF inh	p47phox inh	eIF4E 4G PPI	TbMetRS inhib	p97 ATPase inh	p97 confirm
CC1=NN(c2nc(-c3ccc(Cl)cc3)cs2)C(=O)C1	3.7	47.2	-22.8	4.2	-0.4	15.9*	6.6
CN1CN(C)c2cccc3cccc1c23	4.8	34.7	-4.4	14.3	-0.1	29.4*	4.6
Cc1nc2ccccc2n1CC(=O)NCCN1CCCC1	2.5	9.8	-7.4	2.3	-0.4	35.4*	7.0
O=C(O)c1cccc(Nc2ncnc3ccc(Br)cc23)c1	7.2	23.7	9.7	-0.1	0.2	16.8*	20.6*
N#CC(C#N)=C1NC2(CCCCC2)Cc2ccccc21	-3.6	5.9	-8.7	-2.6	0.6	0.9	.
Cc1[nH][nH]c(=O)c1C(c1ccc(-c2ccc(Cl)c(C(=O)O)c2)o1)c1c(C)[nH][nH]c1=O	18.6	96.3	5.7	-3.0	-0.3	16.0*	34.7*
O=C(CNCC1CCCO1)Nc1ccc(N2CCCCCC2)cc1 (centres undefined)	.	5.0	-5.8	.	-0.1	1.0	.
COc1ccc2[nH]c(=O)c(CNC3CCCCC3)cc2c1	16.4	3.8	-12.0	0.1	0.1	7.2	.
Cc1cc(C)nc(NS(=O)(=O)c2ccc(NC(=O)C3(c4ccccc4)CCCC3)cc2)n1	2.0	-4.5	-5.5	-0.8	-0.7	6.1	.
Cc1cc(S(=O)(=O)Nc2ccc(C(=O)NCc3ccncc3)cc2)ccc1F	.	.	.	.	-0.2	.	.
COc1ccc(N2CCN(C(=O)C(=O)c3cccc([N+](=O)[O-])c3)CC2)cc1	.	.	.	.	0.1	.	.
Cc1cc(NCc2ccccc2)nc(-c2ccccc2O)n1	0.4	11.9	-13.8	-3.7	0.3	20.4*	34.7*
O=S1(=O)Nc2c(ccc3cccnc23)-c2ccccc21	6.7	-38.4	2.4	1.3	-0.2	22.6*	32.0*
COc1cccc(S(=O)(=O)Nc2ccc3c(c2)C(=O)N(C)C[C@H](OC)[C@H](C)CN[C@@H](C)CO3)c1	.	.	.	.	-0.3	.	.
CN(C)S(=O)(=O)c1cccc(NC(=O)c2ccc(Sc3nncn3C)c([N+](=O)[O-])c2)c1	1.2	17.4	.	-3.8	0.2	3.1	.
CC(C)c1nc2ccc(NC(=O)C3CCCCC3)cc2[nH]1	-3.2	4.4	-18.9	-4.1	-0.8	1.5	.
COc1ccc(N)c2c1C(=O)c1ccccc1C2=O	-44.1	-69.3	-61.9	2.1	-2.0	-1.1	.
COCCNC(=O)C1(C)CCCN(C(=O)c2cc(C)oc2C)C1 (centres undefined)	.	.	.	.	0.1	.	.
COc1ccc(C2CC(c3ccc(Cl)cc3Cl)n3nc(N)nc3N2)cc1 (centres undefined)	0.4	4.7	-6.6	-2.7	-0.3	1.6	.
CC(C)(C)OC(=O)N1CCN(c2ccc([N+](=O)[O-])cc2)CC1	-17.0	6.8	2.7	-0.1	-0.2	-4.4	.
CCc1nnc(NS(=O)(=O)c2ccc(NC(=S)Nc3ccc(F)cc3)cc2)s1	-15.9	0.4	-29.8	-4.2	-0.5	16.7*	3.3
CCCCn1[nH]c(-c2ccccc2)cc1=O	-3.8	79.6*	-7.3	13.8	-1.1	21.2*	6.0
Cc1ccc(-c2nc(Nc3ccc(O)cc3)c3ccccc3n2)cc1	.	-24.3	.	.	0.6	.	.
Cc1cccc(C)c1NC(=O)CSCc1cccc(CSCC(=O)Nc2c(C)cccc2C)n1	3.1	-5.6	-5.8	1.3	-0.2	15.6*	3.7
COc1cc(CO)c(Br)cc1OCC(=O)Nc1ccccc1C	-12.4	-5.4	-17.6	-0.5	-0.8	0.8	.
SMILES	14-3-3 Bad PPI	SUMO HTRF inh	p47phox inh	eIF4E 4G PPI	TbMetRS inhib	p97 ATPase inh	p97 confirm
CCC(C)(C)NC(=O)CN(CCc1cccc(C)c1)C(=O)c1csnn1	-7.3	14.1	-10.8	5.0	-0.3	4.1	.
CC(NC(=O)Nc1ccc(O)cc1)(C(F)(F)F)C(F)(F)F	4.1	77.3	-8.2	4.6	-0.2	29.7*	0.9
Cc1ccnc(NC(=O)c2cc3c(=O)oc4ccc(C)cc4c3s2)c1	63.9	4.3	24.0	5.7	0.3	1.4	.
N=C1/C(=C\c2coc3ccccc3c2=O)C(=O)N=C2SC(c3ccncc3)=NN12	35.2	26.2	-99.7	12.3	0.4	31.8*	43.5*
CCCc1cc(C(=O)NC(C)C2CCCO2)cs1 (centres undefined)	.	15.6	.	.	-0.6	.	.
C=CCn1c(SCC(=O)NCc2ccco2)nc2ccccc2c1=O	-9.6	9.3	5.9	-0.5	-0.9	15.3*	8.1
O=[N+]([O-])c1ccc2c(c1)c(-c1ccccc1)nc1nncn12	-0.5	-1.9	2.1	6.9	0.2	34.2*	4.2
O=C(O)CCCN1C(=O)/C(=C\c2ccc(-c3nc4ccccc4s3)o2)SC1=S	80.9*	39.7	-239.7	14.8	0.0	15.4*	3.0
Cc1[nH][nH]c(=O)c1C(c1c(C)[nH][nH]c1=O)c1cn(Cc2ccc(Cl)c(Cl)c2)c2ccccc12	-3.4	41.8	-10.0	-1.1	0.7	42.1*	1.9
C#CCNC(=O)C[C@@H]1C[C@@]2(C(=O)OCC)CCCC=C2N(CCC2=CCCCC2)C1=O	.	.	.	.	-0.3	.	.
CC1=NN(Cc2ccccc2)C(=O)C1	-12.1	17.1	-10.0	19.1	-0.2	21.2*	0.9
O=S1(=O)CCC(NC(=S)N2CCOCC2)C1 (centres undefined)	-6.8	11.0	-8.9	19.1	0.0	1.1	.
CCCc1nc2c3ccccc3ccn2c1Cc1cccc(F)c1	.	.	.	.	-0.4	.	.
Nc1ccccc1Nc1cc(-c2ccccc2)nn1-c1ccccc1	-6.3	11.3	-17.4	-1.1	0.9	-0.1	.
CCC(=O)Nc1ccc(Br)c(Cl)c1	-8.3	12.7	-11.4	0.7	0.1	16.3*	10.9
NS(=O)(=O)c1ccc(Nc2nc(-c3ccc(O)cc3O)cs2)cc1	3.0	19.5	-21.9	-4.0	3.9	26.6*	50.5*
Cc1ccc(-c2nc(Nc3ccc(N4CCOCC4)cc3)c3ccccc3n2)cc1	0.7	14.9	-22.4	8.7	-0.7	15.1*	11.5
O=C(Nc1cccc(Cl)c1)C1CCCN(S(=O)(=O)c2ccc(F)cc2)C1 (centres undefined)	-2.7	-30.1	-10.0	9.1	0.3	-1.3	.
O=C(CCN1C(=O)/C(=C/c2ccc(Cl)cc2)SC1=S)Nc1cccc(C(=O)O)c1	.	22.3	.	.	-0.4	.	.
Clc1c(Cl)c(Cl)c2n[nH]nc2c1Cl	2.3	34.0	-8.3	6.8	-0.2	18.9*	15.3*
O=C(CSc1nc2ccccc2s1)Nc1cc(S(=O)(=O)N2CCOCC2)ccc1O	10.4	-7.2	-23.0	-1.9	0.2	16.9*	11.2
